Data from ChEMBL document CHEMBL1932986, “Synthesis and in vitro antimycobacterial activity of compounds derived from (R)- and (S)-2-amino-1-butanol - The crucial role of the configuration” (Eur J Med Chem, 2012).
≈ marks a conversion by molar mass, not a printed value. Calls of active or inactive are those of the source. The calls are words filed in the database; no cut-off is given here.

Tests used:
Bacillus cereus [1] = experiment: Antibacterial activity against Bacillus cereus ATCC 11778 assessed as concentration required to produce >11 mm of zone of inhibition after 24 hrs by agar diffusion test; type: functional
In short: (§1)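 Agar diffusion: wells in agar filled with […] DMSO solution of compound at various concentrations; diameter of clear zone around application point measured. Bacteria grown 24 h at 37 °C on nutrient agar. Compounds first screened at 50 mg/ml; those active then tested at lower concentrations. Bracketed value = lowest concentration (mg/ml) giving zone >11 mm, reported only if activity retained at ≤1.25 mg/ml.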

Bacillus cereus [2] = experiment: Antibacterial activity against Bacillus cereus ATCC 11778 at 50 mg/ml after 24 hrs by agar diffusion test; type: functional; details: ATCC 11778, 24 h, read-out: DIZ; in short: as §1
Micrococcus luteus [3] = experiment: Antibacterial activity against Sarcina lutea ATCC 9341 assessed as concentration required to produce >11 mm of zone of inhibition after 24 hrs by agar diffusion test; type: functional; in short: as §1
Acinetobacter johnsonii [4] = experiment: Antibacterial activity against Acinetobacter johnsonii ATCC 17909 at 2 mg/ml after 24 hrs by agar diffusion test; type: functional; in short: as §1
Bacillus mycoides [5] = experiment: Antibacterial activity against Bacillus mycoides DSMZ 274 at 2 mg/ml after 24 hrs by agar diffusion test; type: functional, organism-based; in short: as §1
Micrococcus luteus [6] = experiment: Antibacterial activity against Sarcina lutea ATCC 9341 at 50 mg/ml after 24 hrs by agar diffusion test; type: functional; details: ATCC 9341, 24 h, read-out: DIZ
In short: (§2)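 Agar diffusion: bacteria grown 24 h at 37 °C on nutrient agar. Wells in the agar are filled with […] of compound solution in DMSO at various concentrations. The diameter of the clear zone around the application point is measured. Bracketed values give the lowest concentration (mg/ml) that produces a zone >11 mm. A first screen is run at 50 mg/ml.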

Escherichia coli [7] = experiment: Antibacterial activity against Escherichia coli ATCC 8739 at 50 mg/ml after 24 hrs by agar diffusion test; type: functional; details: ATCC 8739, 24 h, read-out: DIZ; in short: as §1
Staphylococcus aureus [8] = experiment: Antibacterial activity against Staphylococcus aureus NRRL B 313 at 2 mg/ml after 24 hrs by agar diffusion test; type: functional, organism-based; in short: as §2
Escherichia coli [9] = experiment: Antibacterial activity against Escherichia coli ATCC 8739 at 2 mg/ml after 24 hrs by agar diffusion test; type: functional, organism-based; in short: as §1
Priestia megaterium [10] = experiment: Antibacterial activity against Bacillus megaterium NRRL 1353895 assessed as concentration required to produce >11 mm of zone of inhibition after 24 hrs by agar diffusion test; type: functional; in short: as §1
Staphylococcus aureus [11] = experiment: Antibacterial activity against Staphylococcus aureus NRRL B 313 assessed as concentration required to produce >11 mm of zone of inhibition after 24 hrs by agar diffusion test; type: functional; in short: as §2
Penicillium chrysogenum [12] = experiment: Antifungal activity against Penicillium chrysogenum CECT 2802 assessed as concentration required to produce >11 mm of zone of inhibition after 72 hrs by agar diffusion test; type: functional
In short: (§3)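 Agar diffusion: yeasts grown on yeast peptone dextrose agar and fungi on potato dextrose agar. Wells are filled with […] of compound solution in DMSO at various concentrations, and the clear-zone diameter is measured. Bracketed values give the lowest concentration (mg/ml) that produces a zone >11 mm. A first screen is run at 50 mg/ml.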

Acinetobacter johnsonii [13] = experiment: Antibacterial activity against Acinetobacter johnsonii ATCC 17909 at 50 mg/ml after 24 hrs by agar diffusion test; type: functional; details: ATCC 17909, 24 h, read-out: DIZ; in short: as §1
Penicillium chrysogenum [14] = experiment: Antifungal activity against Penicillium chrysogenum CECT 2802 at 2 mg/ml after 72 hrs by agar diffusion test; type: functional, organism-based; in short: as §3
[15] = tested on: Mycobacterium tuberculosis; experiment: Antimycobacterial activity against Mycobacterium tuberculosis H37Rv after 45 days; type: functional
In short: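 Canetti proportion method. Compound in DMSO is added to Löwenstein–Jensen egg medium before coagulation (30 min, 85 °C), tested at three levels plus a lower one where needed. Tubes are inoculated with H37Rv at 10⁵ cells/ml and incubated 45 days at 37 °C. Colony counts versus drug-free control give percentage inhibition.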

Bacillus mycoides [16] = experiment: Antibacterial activity against Bacillus mycoides DSMZ 274 at 50 mg/ml after 24 hrs by agar diffusion test; type: functional; details: DSMZ 274, 24 h, read-out: DIZ; in short: as §1
Bacillus [17] = experiment: Antibacterial activity against Bacillus idosus B 241 at 2 mg/ml after 24 hrs by agar diffusion test; type: functional, organism-based; in short: as §1
Bacillus mycoides [18] = experiment: Antibacterial activity against Bacillus mycoides DSMZ 274 assessed as concentration required to produce >11 mm of zone of inhibition after 24 hrs by agar diffusion test; type: functional; in short: as §1
Staphylococcus aureus [19] = experiment: Antibacterial activity against Staphylococcus aureus NRRL B 313 at 50 mg/ml after 24 hrs by agar diffusion test; type: functional; details: NRRL B 313, 24 h, read-out: DIZ; in short: as §2
Candida tropicalis [20] = experiment: Antifungal activity against Candida tropicalis ATCC 20336 at 2 mg/ml after 72 hrs by agar diffusion test; type: functional, organism-based; in short: as §3
Micrococcus luteus [21] = experiment: Antibacterial activity against Micrococcus luteus ATCC 9631 assessed as concentration required to produce >11 mm of zone of inhibition after 24 hrs by agar diffusion test; type: functional; in short: as §1
Candida tropicalis [22] = experiment: Antifungal activity against Candida tropicalis ATCC 20336 assessed as concentration required to produce >11 mm of zone of inhibition after 72 hrs by agar diffusion test; type: functional; in short: as §3
Candida tropicalis [23] = experiment: Antifungal activity against Candida tropicalis ATCC 20336 at 50 mg/ml after 72 hrs by agar diffusion test; type: functional; details: ATCC 20336, 72 h, read-out: DIZ; in short: as §3
Bacillus subtilis [24] = experiment: Antibacterial activity against Bacillus subtilis ATCC 6633 assessed as concentration required to produce >11 mm of zone of inhibition after 24 hrs by agar diffusion test; type: functional; in short: as §1
Micrococcus luteus [25] = experiment: Antibacterial activity against Micrococcus luteus ATCC 9631 at 50 mg/ml after 24 hrs by agar diffusion test; type: functional; details: ATCC 9631, 24 h, read-out: DIZ; in short: as §1
Saccharomyces cerevisiae [26] = experiment: Antifungal activity against Saccharomyces cerevisiae ATCC 9763 at 2 mg/ml after 72 hrs by agar diffusion test; type: functional, organism-based; in short: as §3
Micrococcus luteus [27] = experiment: Antibacterial activity against Micrococcus luteus ATCC 9631 at 2 mg/ml after 24 hrs by agar diffusion test; type: functional, organism-based; in short: as §1
Penicillium chrysogenum [28] = experiment: Antifungal activity against Penicillium chrysogenum CECT 2802 at 50 mg/ml after 72 hrs by agar diffusion test; type: functional; details: CECT 2802, 72 h, read-out: DIZ; in short: as §3
Priestia megaterium [29] = experiment: Antibacterial activity against Bacillus megaterium NRRL 1353895 at 50 mg/ml after 24 hrs by agar diffusion test; type: functional; details: NRRL 1353895, 24 h, read-out: DIZ; in short: as §1
Saccharomyces cerevisiae [30] = experiment: Antifungal activity against Saccharomyces cerevisiae ATCC 9763 assessed as concentration required to produce >11 mm of zone of inhibition after 72 hrs by agar diffusion test; type: functional; in short: as §3
Priestia megaterium [31] = experiment: Antibacterial activity against Bacillus megaterium NRRL 1353895 at 2 mg/ml after 24 hrs by agar diffusion test; type: functional, organism-based; in short: as §1
Micrococcus luteus [32] = experiment: Antibacterial activity against Sarcina lutea ATCC 9341 at 2 mg/ml after 24 hrs by agar diffusion test; type: functional, organism-based; in short: as §1
Bacillus [33] = experiment: Antibacterial activity against Bacillus idosus B 241 assessed as concentration required to produce >11 mm of zone of inhibition after 24 hrs by agar diffusion test; type: functional; in short: as §1
Saccharomyces cerevisiae [34] = experiment: Antifungal activity against Saccharomyces cerevisiae ATCC 9763 at 50 mg/ml after 72 hrs by agar diffusion test; type: functional; details: ATCC 9763, 72 h, read-out: DIZ; in short: as §3
Bacillus [35] = experiment: Antibacterial activity against Bacillus idosus B 241 at 50 mg/ml after 24 hrs by agar diffusion test; type: functional; details: B 241, 24 h, read-out: DIZ; in short: as §1
Escherichia coli [36] = experiment: Antibacterial activity against Escherichia coli ATCC 8739 assessed as concentration required to produce >11 mm of zone of inhibition after 24 hrs by agar diffusion test; type: functional; in short: as §1
Bacillus subtilis [37] = experiment: Antibacterial activity against Bacillus subtilis ATCC 6633 at 2 mg/ml after 24 hrs by agar diffusion test; type: functional, organism-based; in short: as §1
Acinetobacter johnsonii [38] = experiment: Antibacterial activity against Acinetobacter johnsonii ATCC 17909 assessed as concentration required to produce >11 mm of zone of inhibition after 24 hrs by agar diffusion test; type: functional; in short: as §1
Bacillus subtilis [39] = experiment: Antibacterial activity against Bacillus subtilis ATCC 6633 at 50 mg/ml after 24 hrs by agar diffusion test; type: functional; details: ATCC 6633, 24 h, read-out: DIZ; in short: as §1
Bacillus cereus [40] = experiment: Antibacterial activity against Bacillus cereus ATCC 11778 at 2 mg/ml after 24 hrs by agar diffusion test; type: functional, organism-based; in short: as §1

## CC[C@H](COC(C)=O)N1C(=O)C=CC1=O
Bacillus cereus [1]
  Activity: 0.0125 mg/mL
Bacillus cereus [2]
  zone of inhibition at 50000 µg/mL: 40 mm
Micrococcus luteus [3]
  Activity: 0.06 mg/mL
Acinetobacter johnsonii [4]
  diameter of the inhibition zone (DIZ): inactive
Bacillus mycoides [5]
  diameter of the inhibition zone (DIZ): inactive
Micrococcus luteus [6]
  zone of inhibition at 50000 µg/mL: 38 mm
Escherichia coli [7]
  zone of inhibition at 50000 µg/mL: 29 mm
Staphylococcus aureus [8]
  diameter of the inhibition zone (DIZ): inactive
Escherichia coli [9]
  diameter of the inhibition zone (DIZ): inactive
Priestia megaterium [10]
  Activity: 0.06 mg/mL
Staphylococcus aureus [11]
  Activity: 0.06 mg/mL
Penicillium chrysogenum [12]
  Activity: 0.0125 mg/mL
Acinetobacter johnsonii [13]
  zone of inhibition at 50000 µg/mL: 39 mm
Penicillium chrysogenum [14]
  diameter of the inhibition zone (DIZ): inactive
[15]
  MIC: 23.7 µM (≈ 5 µg/mL)
Bacillus mycoides [16]
  zone of inhibition at 50000 µg/mL: 38 mm
Bacillus [17]
  diameter of the inhibition zone (DIZ): inactive
Bacillus mycoides [18]
  Activity: 0.06 mg/mL
Staphylococcus aureus [19]
  zone of inhibition at 50000 µg/mL: > 40 mm
Candida tropicalis [20]
  diameter of the inhibition zone (DIZ): inactive
Micrococcus luteus [21]
  Activity: 0.3 mg/mL
Candida tropicalis [22]
  Activity: 0.006 mg/mL
Candida tropicalis [23]
  zone of inhibition at 50000 µg/mL: > 40 mm
Bacillus subtilis [24]
  Activity: 0.06 mg/mL
Micrococcus luteus [25]
  zone of inhibition at 50000 µg/mL: 38 mm
Saccharomyces cerevisiae [26]
  diameter of the inhibition zone (DIZ): inactive
Micrococcus luteus [27]
  diameter of the inhibition zone (DIZ): inactive
Penicillium chrysogenum [28]
  zone of inhibition at 50000 µg/mL: > 40 mm
Priestia megaterium [29]
  zone of inhibition at 50000 µg/mL: 40 mm
Saccharomyces cerevisiae [30]
  Activity: 0.006 mg/mL
Priestia megaterium [31]
  diameter of the inhibition zone (DIZ): inactive
Micrococcus luteus [32]
  diameter of the inhibition zone (DIZ): inactive
Bacillus [33]
  Activity: 0.06 mg/mL
Saccharomyces cerevisiae [34]
  zone of inhibition at 50000 µg/mL: > 40 mm
Bacillus [35]
  zone of inhibition at 50000 µg/mL: 35 mm
Escherichia coli [36]
  Activity: 1.25 mg/mL
Bacillus subtilis [37]
  diameter of the inhibition zone (DIZ): inactive
Acinetobacter johnsonii [38]
  Activity: 0.06 mg/mL
Bacillus subtilis [39]
  zone of inhibition at 50000 µg/mL: 40 mm
Bacillus cereus [40]
  diameter of the inhibition zone (DIZ): inactive
